Source: publication PMC9165018 (Journal of medicinal chemistry, 2022)
“And” between values parts separate entries of the source, which are not always exact repeats. Equal values may be shown once. “Also recorded” adds a separate entry of the source. Read-outs that look alike come from different tables or passages of the source. Blank lines part the entries; values can stand above or below the compound they belong to.

Assays:
[1] = test system: MIA PaCa-2 cells; assay: 7-day MTT growth inhibition assay, MIA PaCa-2; type: cell-based; conditions: for IC50: Homo sapiens, MIA PaCa-2, 168 h; for activity (cytotoxicity in pancreatic cancer cells): 7-day MTT assay
Procedure, shortened: (§1)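 Cells were seeded in glucose-containing medium (MIA PaCa-2 200 cells/well; BxPC-3 300 cells/well), incubated overnight at 37 °C, 5% CO2, then exposed to test compound or DMSO for 7 days. MTT (3 mg/mL solution) was added for 4 h, formazan dissolved in DMSO, and A570 read. Inhibition = [1 − (At−Ab)/(Ac−Ab)] × 100. IC50 came from nonlinear regression; at least three independent runs.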

[2] = test system: BxPC-3 cells; assay: 7-day MTT growth inhibition assay, BxPC-3; type: cell-based; conditions: Homo sapiens, BXPC-3, 168 h, read-out: IC50 in BxPC-3 cells
Procedure, shortened: as §1

[3] = test system: OXPHOS Complex I; assay: NAD+/NADH ratio; type: cell-based; conditions: MIA PaCa-2 cells, NAD/NADH-Glo Assay, 2 days treatment
Procedure, shortened: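 MIA PaCa-2 cells (5 × 10^3/well) were treated the next day for 48 h with test compound in RPMI 1640 + 10% FBS. Cells were PBS-washed and lysed in bicarbonate base buffer with 1% DTAB. For NAD+, lysate was acid-treated (0.4 N HCl); for NADH, lysate was heated directly; both at 60 °C for 15 min, then neutralised with Trizma. After 30 min with Glo detection reagent, luminescence was read. IC50 of the NAD+/NADH ratio came from nonlinear regression.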

[4] = test system: Pan02 cells; assay: Pan02 syngeneic pancreatic cancer model efficacy study; type: in vivo; conditions: for tumor growth inhibition: Pan02 syngeneic model
Procedure, shortened: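 Female C57BL/6 mice, 6-10 weeks old, received 5×10^6 Pan02 cells s.c. in the right flank and were randomized (n = 5/group) at ~100 mm3. Dosing was daily for 28 days in 10% DMSO/50% PG/40% saline, or 10% DMSO/60% PG/30% saline for the 15 mg/kg dose. Tumours were measured by caliper twice weekly, V = (length × width²)/2. Body weight was recorded before dosing, then twice weekly.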

[5] = test system: MIA PaCa-2 cells; assay: 3-day MTT assay in glucose- or galactose-containing medium; type: cell-based
Procedure, shortened: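 MIA PaCa-2 cells were treated with test compound for 3 days in glucose-containing medium. MTT (3 mg/mL solution) was added for 4 h at 37 °C. Supernatant was removed, formazan was dissolved in DMSO, and absorbance was read at 570 nm. IC50 came from nonlinear regression of log concentration–response curves. Experiments were run at least three times.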

[6] = Pharmacokinetics in CD-1 mice; type: in vivo; conditions: plasma
Procedure, shortened: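 CD-1 mice received test compound at 2 mg/kg i.v. or 10 mg/kg p.o., and plasma concentration–time profiles were measured. Parameters came from non-compartmental analysis: AUC(0-tldc) to last detectable concentration and AUC(0-inf) extrapolated to infinity. Terminal half-life used ≥3 terminal-phase points. Bioavailability = (AUCpo × Dose_iv)/(AUCiv × Dose_po) × 100%.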

[7] = Microsomal stability test, human liver microsome; type: in vitro ADME; conditions: human liver microsomes
Procedure, shortened: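 Human liver microsomes (10 µL at 20 mg/mL) were combined with 330 µL 0.1 M phosphate buffer (3.3 mM MgCl2) and 40 µL of 10 µM test compound, with NADPH in the same buffer. Verapamil was the positive control.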

[8] = Microsomal stability test, mouse liver microsome; type: in vitro ADME; conditions: MLM and HLM t1/2, vs compound 1
[9] = read-out: IC50 in MIA PaCa-2 cells

Compound: O=C([C@@H]1CCCN(S(=O)(=O)c2ccc(S(=O)(=O)C3CCC3)cc2)C1)N1CCC(F)(F)CC1 [Compound 27, (R)-(1-((4-(Cyclobutylsulfonyl)phenyl)sulfonyl)piperidin-3-yl)(4,4-difluoropiperidin-1-yl)methanone]
IC50 [1, 9]: ~10 nM
IC50 [2]: < 100 nM
NAD+/NADH ratio (IC50, nM) Glucose medium [3]: 3.2 ± 1.3 nM
tumor growth inhibition ([4]; 2.5 mg/kg i.p. once daily for 28 days): significant tumor growth inhibition

Compound: CCP(=O)(CC)c1ccc(S(=O)(=O)N2CCC[C@@H](C(=O)N3CCC(F)(F)CC3)C2)cc1 [Compound 31, (R)-(1-((4-(diethylphosphoryl)phenyl)sulfonyl)piperidin-3-yl)(4,4-difluoropiperidin-1-yl)methanone]
activity (cytotoxicity in pancreatic cancer cells) [1]: complete loss of activity

Compound: CCN(CC)S(=O)(=O)c1ccc(S(=O)(=O)N2CCC[C@@H](C(=O)N3CCC(OC)CC3)C2)cc1 [Compound 12, (R)-N,N-Diethyl-4-((3-(4-methoxypiperidine-1-carbonyl)piperidin-1-yl)sulfonyl)benzenesulfonamide]
improvement in MIA PaCa-2 cell growth inhibition ([1]; vs compound 11): 2 fold
activity in glucose-containing medium [5]: inactive

Compound: CP(C)(=O)c1ccc(S(=O)(=O)N2CCC[C@@H](C(=O)N3CCC(F)(F)CC3)C2)cc1 [Compound 30, (R)-(4,4-Difluoropiperidin-1-yl)(1-((4-(dimethylphosphoryl)phenyl)sulfonyl)piperidin-3-yl)methanone]
activity (cytotoxicity in pancreatic cancer cells) [1]: complete loss of activity

Compound: CCN(CC)S(=O)(=O)c1ccc(S(=O)(=O)N2CCC[C@@H](C(=O)N3CCC(F)(F)CC3)C2)cc1 [Compound 16, (R)-4-((3-(4,4-Difluoropiperidine-1-carbonyl)piperidin-1-yl)sulfonyl)-N,N-diethylbenzenesulfonamide]
NAD+/NADH ratio (IC50, nM) Glucose medium [3]: 23 ± 18.1 nM

Compound: CC(C)S(=O)(=O)c1ccc(S(=O)(=O)N2CCC[C@@H](C(=O)N3CCC(F)(F)CC3)C2)cc1 [Compound 23, (R)-(4,4-Difluoropiperidin-1-yl)(1-((4-(isopropylsulfonyl)phenyl)sulfonyl)piperidin-3-yl)methanone]
IC50 [1, 9]: ~10 nM
IC50 [2]: < 100 nM
NAD+/NADH ratio (IC50, nM) Glucose medium [3]: 3.6 nM and 3.6 ± 3.2 nM
AUC(0-inf) ([6]; IV 2 mg/kg): 657.0 nM:h
AUC(0-tldc) ([6]; IV 2 mg/kg): 650.0 nM:h
AUC(0-inf) ([6]; PO 10 mg/kg): 417.1 nM:h
AUC(0-tldc) ([6]; PO 10 mg/kg): 368.1 nM:h
tolerability ([4]; Pan02 model, once daily for 28 days, 20 7.5 mg/kg i.p., 21 15 mg/kg i.p., 27 2.5 mg/kg i.p., 23 10 mg/kg p.o.): well tolerated
tumor growth inhibition ([4]; 10 mg/kg p.o. once daily for 28 days, 10 mg/kg): significant tumor growth inhibition; also recorded: significant tumor growth delay

Compound: O=C([C@@H]1CCCN(S(=O)(=O)c2ccc(S(=O)(=O)N3CC[C@@H](O)C3)cc2)C1)N1CCC(F)(F)CC1 [Compound 21, (4,4-Difluoropiperidin-1-yl)((R)-1-((4-(((R)-3-hydroxypyrrolidin-1-yl)sulfonyl)phenyl)sulfonyl)piperidin-3-yl)methanone]
NAD+/NADH ratio (IC50, nM) Glucose medium [3]: 67.5 ± 18.8 nM

HLM t1/2 (human liver microsome half life) [7]: 36 s
Compound: CCOC(=O)[C@@H]1CCCN(S(=O)(=O)c2ccc(S(=O)(=O)N(CC)CC)cc2)C1 [Compound 1]

IC50 [1, 9]: ~10 nM
IC50 [2]: < 100 nM
Compound: CCC(CC)S(=O)(=O)c1ccc(S(=O)(=O)N2CCC[C@@H](C(=O)N3CCC(F)(F)CC3)C2)cc1 [Compound 25, (R)-(4,4-Difluoropiperidin-1-yl)(1-((4-(pentan-3-ylsulfonyl)phenyl)sulfonyl)piperidin-3-yl)methanone]

IC50 ([1]; read-out: MIA PaCa-2 IC50): 118 ± 44 nM
Compound: CN(C)S(=O)(=O)c1ccc(S(=O)(=O)N2CCC[C@@H](C(=O)N3CCC(F)(F)CC3)C2)cc1 [Compound 20, (R)-4-((3-(4,4-Difluoropiperidine-1-carbonyl)piperidin-1-yl)sulfonyl)-N,N-dimethylbenzenesulfonamide]
NAD+/NADH ratio (IC50, nM) Glucose medium [3]: 34 ± 15 nM

improvement of microsomal stability over compound 1 [8]: more than 30 fold
Compound: CCN(CC)S(=O)(=O)c1ccc(S(=O)(=O)N2CCC[C@@H](C(=O)NC3COC3)C2)cc1 [Compound 2]
